Assay results reported in ChEMBL document CHEMBL1671805, “Biotin ergopeptide probes for dopamine receptors” (J Med Chem, 2011).
Active and inactive are the calls of the source. No cut-off for these calls is given here.

Tests used:
[1] = target: Metabotropic glutamate receptor 5 (Homo sapiens) (UniProt P41594); experiment: Displacement of [3H]-quisqualic acid from mGlu5 receptor
Summary of the method: (§1)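 Membranes were incubated with 27 nM [3H]-quisqualic acid for 2 h at 22 C in 50 mM Tris-HCl pH 7.4 with 10 mM MgCl2. Nonspecific binding was taken with 10 μM quisqualic acid. Bound ligand was filtered and counted.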

[2] = target: D(1A) dopamine receptor (Homo sapiens) (UniProt P21728); experiment: Agonist activity at human dopamine D1 receptor expressed in CHO cells assessed as decrease of Akt phosphorylation at Ser473; format: functional, cell-based
Summary of the method: (§2)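 Transiently transfected CHO cells (human D1R for D1 lines, D2R for D2 lines; 2 μg cDNA, PEI) were serum-starved 16 h. They were optionally pretreated 5 min with 5 or 50 μM antagonist (SCH23390 for D1R, raclopride for D2R), then given increasing ligand concentrations for 5 min. Lysates were western-blotted for phospho-ERK1/2 or P-Ser473Akt, normalized to total ERK. Mean ± SEM of four independent experiments.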

[3] = target: D(1A) dopamine receptor (Homo sapiens) (UniProt P21728); experiment: Agonist activity at human dopamine D1 receptor expressed in CHO cells assessed as decrease of Akt phosphorylation at Ser473 in presence of SCH23390; format: functional, cell-based; summary of the method: as §2
[4] = Displacement of [3H]-YM09151-2 from dopamine D2 receptor low binding affinity site in lamb brain striatum membranes at 25 uM; format: cell membranes, Ovis aries, Membrane
Summary of the method: (§3)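 Lamb striatal membranes (0.5 mg prot/mL) in 50 mM Tris-HCl pH 7.4 with 10 mM MgCl2 were incubated 2 h at 22 C. Radioligand was 0.9 nM [3H]-SCH23390 (D1) or 0.7 nM [3H]-YM09151-2 (D2). Screens used 25 μM compound; competition used increasing concentrations. Nonspecific binding was taken with 10 μM SCH23390 (D1) or raclopride (D2). Bound ligand was filtered and counted. KD values came from a two-state dimer receptor model fit.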

[5] = target: Cannabinoid receptor 1 (Homo sapiens) (UniProt P21554); experiment: Displacement of [3H]-CP55940 from CB1 receptor
Summary of the method: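 Membranes in siliconated tubes were incubated with 0.5 nM [3H]-CP 55940 for 2 h at 22 C in Tris-HCl pH 7.4 with 10 mM MgCl2 and 1 mg/mL fatty acid-free BSA. BSA was also in the filter presoak and wash. Nonspecific binding was taken with 10 μM CP55940.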

[6] = Displacement of [3H]-SCH23390 from dopamine D1 receptor low binding affinity site in lamb brain striatum membranes at 25 uM; format: cell membranes, Ovis aries, Membrane; summary of the method: as §3
[7] = target: D(2) dopamine receptor (Homo sapiens) (UniProt P14416); experiment: Agonist activity at human dopamine D2 receptor expressed in CHO cells assessed as increase of ERK1/2 phosphorylation; format: functional, cell-based; summary of the method: as §2
[8] = target: Somatostatin receptor type 5 (Homo sapiens) (UniProt P35346); experiment: Displacement of [125I]-Tyr11-somatostatin 14 from SST5 receptor
Summary of the method: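 Membranes were incubated with 0.1 nM [125I]-Tyr11-somatostatin 14 for 3 h at 22 C in 50 mM Tris-HCl pH 7.4 with 10 mM MgCl2. Nonspecific binding was taken with 100 nM somatostatin. Bound ligand was separated by filtration and counted.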

[9] = target: D(2) dopamine receptor (Homo sapiens) (UniProt P14416); experiment: Agonist activity at human dopamine D2 receptor expressed in CHO cells assessed as decrease of Akt phosphorylation at Ser473; format: functional, cell-based; summary of the method: as §2
[10] = target: T1, D(3) dopamine receptor (Homo sapiens, UniProt P35462); experiment: Displacement of [3H]-raclopride from human dopamine D3 receptor high binding affinity site expressed in CHO cells; format: cell-based
Summary of the method: (§4)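 Membranes (0.5 mg prot/mL) from CHO cells transiently transfected with 2 μg human D3R cDNA were incubated with 4 nM [3H]-raclopride and increasing competitor for 2 h at 22 C in Tris-HCl pH 7.4 with 10 mM MgCl2. Nonspecific binding was taken with 10 μM raclopride. High- and low-affinity KD values came from a two-state dimer receptor model fit. Triplicate.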

[11] = target: D(2) dopamine receptor (Homo sapiens) (UniProt P14416); experiment: Agonist activity at human dopamine D2 receptor expressed in CHO cells assessed as decrease of Akt phosphorylation at Ser473 in presence of raclopride; format: functional, cell-based; summary of the method: as §2
[12] = target: Metabotropic glutamate receptor 1 (Homo sapiens) (UniProt Q13255); experiment: Displacement of [3H]-quisqualic acid from mGlu1 receptor; summary of the method: as §1
[13] = target: D(2) dopamine receptor (Homo sapiens) (UniProt P14416); experiment: Agonist activity at human dopamine D2 receptor expressed in CHO cells assessed as increase of ERK1/2 phosphorylation in presence of raclopride; format: functional, cell-based; summary of the method: as §2
[14] = target: D(1A) dopamine receptor (Homo sapiens) (UniProt P21728); experiment: Agonist activity at human dopamine D1 receptor expressed in CHO cells assessed as increase of ERK1/2 phosphorylation in presence of SCH23390; format: functional, cell-based; summary of the method: as §2
[15] = target: Histamine H3 receptor (Homo sapiens) (UniProt Q9Y5N1); experiment: Displacement of [3H]-RAMH from histamine H3 receptor
Summary of the method: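 Membranes were incubated with 2.5 nM [3H]-RAMH for 2 h at 22 C in 50 mM Tris-HCl pH 7.4 with 10 mM MgCl2. Nonspecific binding was taken with 10 μM RAMH. Bound ligand was filtered and counted.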

[16] = target: D(1A) dopamine receptor (Homo sapiens) (UniProt P21728); experiment: Agonist activity at human dopamine D1 receptor expressed in CHO cells assessed as increase of ERK1/2 phosphorylation; format: functional, cell-based; summary of the method: as §2
[17] = Displacement of [3H]-SCH23390 from dopamine D1 receptor high binding affinity site in lamb brain striatum membranes at 25 uM; format: cell membranes, Ovis aries, Membrane; summary of the method: as §3
[18] = Displacement of [3H]-YM09151-2 from dopamine D2 receptor high binding affinity site in lamb brain striatum membranes at 25 uM; format: cell membranes, Ovis aries, Membrane; summary of the method: as §3
[19] = target: T1, D(3) dopamine receptor; experiment: Displacement of [3H]-raclopride from human dopamine D3 receptor low binding affinity site expressed in CHO cells; format: cell-based; summary of the method: as §4

D(2) dopamine receptor (Homo sapiens), sequence (P14416 whole entry): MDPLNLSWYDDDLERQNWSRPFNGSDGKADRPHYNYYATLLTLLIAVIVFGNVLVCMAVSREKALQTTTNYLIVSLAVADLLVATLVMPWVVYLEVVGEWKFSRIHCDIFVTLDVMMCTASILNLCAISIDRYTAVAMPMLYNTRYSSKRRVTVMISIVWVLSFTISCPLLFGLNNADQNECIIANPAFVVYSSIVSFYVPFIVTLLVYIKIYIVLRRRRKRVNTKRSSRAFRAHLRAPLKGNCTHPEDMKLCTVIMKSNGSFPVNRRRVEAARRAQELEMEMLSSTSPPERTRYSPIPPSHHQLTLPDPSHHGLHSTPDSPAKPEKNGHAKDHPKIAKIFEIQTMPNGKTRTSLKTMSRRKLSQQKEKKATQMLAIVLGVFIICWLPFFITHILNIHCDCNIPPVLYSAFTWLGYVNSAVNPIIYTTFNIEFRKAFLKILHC
D(1A) dopamine receptor (Homo sapiens), sequence (P21728 whole entry): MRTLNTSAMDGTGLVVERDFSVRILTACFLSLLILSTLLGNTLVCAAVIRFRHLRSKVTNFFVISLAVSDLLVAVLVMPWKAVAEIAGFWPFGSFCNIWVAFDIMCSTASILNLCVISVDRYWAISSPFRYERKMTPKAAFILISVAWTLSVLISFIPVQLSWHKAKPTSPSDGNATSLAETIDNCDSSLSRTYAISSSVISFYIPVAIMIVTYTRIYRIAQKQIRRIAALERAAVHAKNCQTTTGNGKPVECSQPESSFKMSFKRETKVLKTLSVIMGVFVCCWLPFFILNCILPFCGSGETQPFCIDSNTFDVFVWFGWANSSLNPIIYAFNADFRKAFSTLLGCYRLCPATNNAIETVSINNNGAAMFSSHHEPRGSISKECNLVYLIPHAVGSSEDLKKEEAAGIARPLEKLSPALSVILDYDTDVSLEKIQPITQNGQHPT
T1 sequence (P35462 whole entry): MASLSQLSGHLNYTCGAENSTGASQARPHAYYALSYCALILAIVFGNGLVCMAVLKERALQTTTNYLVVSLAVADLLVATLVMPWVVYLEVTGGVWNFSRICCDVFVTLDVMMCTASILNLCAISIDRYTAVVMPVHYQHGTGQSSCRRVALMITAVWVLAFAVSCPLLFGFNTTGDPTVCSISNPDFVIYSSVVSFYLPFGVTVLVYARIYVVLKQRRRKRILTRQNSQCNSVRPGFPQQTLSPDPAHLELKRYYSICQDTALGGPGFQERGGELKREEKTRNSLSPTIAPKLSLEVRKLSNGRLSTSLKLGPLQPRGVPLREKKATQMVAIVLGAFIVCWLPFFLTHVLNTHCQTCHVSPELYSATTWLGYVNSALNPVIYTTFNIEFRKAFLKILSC
Cannabinoid receptor 1 (Homo sapiens), sequence (P21554 whole entry): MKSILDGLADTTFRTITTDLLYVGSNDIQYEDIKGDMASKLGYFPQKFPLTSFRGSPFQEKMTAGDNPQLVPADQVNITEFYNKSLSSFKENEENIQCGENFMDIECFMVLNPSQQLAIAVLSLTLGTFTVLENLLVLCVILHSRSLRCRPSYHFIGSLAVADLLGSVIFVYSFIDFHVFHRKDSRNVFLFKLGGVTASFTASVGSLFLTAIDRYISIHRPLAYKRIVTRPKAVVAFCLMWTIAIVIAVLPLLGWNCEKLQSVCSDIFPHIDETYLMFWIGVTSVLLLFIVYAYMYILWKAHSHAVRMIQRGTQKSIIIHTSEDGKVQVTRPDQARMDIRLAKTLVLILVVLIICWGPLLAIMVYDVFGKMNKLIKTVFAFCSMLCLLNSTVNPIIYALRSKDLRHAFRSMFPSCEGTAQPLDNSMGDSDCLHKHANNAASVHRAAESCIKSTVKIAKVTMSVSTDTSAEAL
Histamine H3 receptor (Homo sapiens), sequence (Q9Y5N1 whole entry): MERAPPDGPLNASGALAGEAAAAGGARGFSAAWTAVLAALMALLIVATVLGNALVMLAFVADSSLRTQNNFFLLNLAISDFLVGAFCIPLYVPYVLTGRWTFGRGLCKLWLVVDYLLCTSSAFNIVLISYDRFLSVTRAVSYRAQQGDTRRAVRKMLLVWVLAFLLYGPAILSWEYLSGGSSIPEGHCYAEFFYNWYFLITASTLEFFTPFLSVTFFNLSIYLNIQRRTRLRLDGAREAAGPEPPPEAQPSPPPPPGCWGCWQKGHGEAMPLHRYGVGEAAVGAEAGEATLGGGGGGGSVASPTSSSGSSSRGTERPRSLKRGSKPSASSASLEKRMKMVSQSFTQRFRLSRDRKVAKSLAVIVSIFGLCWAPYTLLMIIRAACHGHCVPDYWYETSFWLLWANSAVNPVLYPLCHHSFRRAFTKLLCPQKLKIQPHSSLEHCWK
Somatostatin receptor type 5 (Homo sapiens), sequence (P35346 whole entry): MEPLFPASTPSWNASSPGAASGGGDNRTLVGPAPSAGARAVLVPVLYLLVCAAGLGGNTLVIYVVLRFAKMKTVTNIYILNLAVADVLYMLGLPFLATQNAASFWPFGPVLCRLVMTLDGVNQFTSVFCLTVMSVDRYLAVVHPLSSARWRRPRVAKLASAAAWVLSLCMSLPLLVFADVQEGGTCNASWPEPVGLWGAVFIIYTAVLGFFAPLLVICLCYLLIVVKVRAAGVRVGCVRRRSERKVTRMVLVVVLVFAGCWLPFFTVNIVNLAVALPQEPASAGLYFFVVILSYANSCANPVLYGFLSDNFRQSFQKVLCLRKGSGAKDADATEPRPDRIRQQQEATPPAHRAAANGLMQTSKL
Metabotropic glutamate receptor 5 (Homo sapiens), sequence (P41594 21-1212 limits assumed): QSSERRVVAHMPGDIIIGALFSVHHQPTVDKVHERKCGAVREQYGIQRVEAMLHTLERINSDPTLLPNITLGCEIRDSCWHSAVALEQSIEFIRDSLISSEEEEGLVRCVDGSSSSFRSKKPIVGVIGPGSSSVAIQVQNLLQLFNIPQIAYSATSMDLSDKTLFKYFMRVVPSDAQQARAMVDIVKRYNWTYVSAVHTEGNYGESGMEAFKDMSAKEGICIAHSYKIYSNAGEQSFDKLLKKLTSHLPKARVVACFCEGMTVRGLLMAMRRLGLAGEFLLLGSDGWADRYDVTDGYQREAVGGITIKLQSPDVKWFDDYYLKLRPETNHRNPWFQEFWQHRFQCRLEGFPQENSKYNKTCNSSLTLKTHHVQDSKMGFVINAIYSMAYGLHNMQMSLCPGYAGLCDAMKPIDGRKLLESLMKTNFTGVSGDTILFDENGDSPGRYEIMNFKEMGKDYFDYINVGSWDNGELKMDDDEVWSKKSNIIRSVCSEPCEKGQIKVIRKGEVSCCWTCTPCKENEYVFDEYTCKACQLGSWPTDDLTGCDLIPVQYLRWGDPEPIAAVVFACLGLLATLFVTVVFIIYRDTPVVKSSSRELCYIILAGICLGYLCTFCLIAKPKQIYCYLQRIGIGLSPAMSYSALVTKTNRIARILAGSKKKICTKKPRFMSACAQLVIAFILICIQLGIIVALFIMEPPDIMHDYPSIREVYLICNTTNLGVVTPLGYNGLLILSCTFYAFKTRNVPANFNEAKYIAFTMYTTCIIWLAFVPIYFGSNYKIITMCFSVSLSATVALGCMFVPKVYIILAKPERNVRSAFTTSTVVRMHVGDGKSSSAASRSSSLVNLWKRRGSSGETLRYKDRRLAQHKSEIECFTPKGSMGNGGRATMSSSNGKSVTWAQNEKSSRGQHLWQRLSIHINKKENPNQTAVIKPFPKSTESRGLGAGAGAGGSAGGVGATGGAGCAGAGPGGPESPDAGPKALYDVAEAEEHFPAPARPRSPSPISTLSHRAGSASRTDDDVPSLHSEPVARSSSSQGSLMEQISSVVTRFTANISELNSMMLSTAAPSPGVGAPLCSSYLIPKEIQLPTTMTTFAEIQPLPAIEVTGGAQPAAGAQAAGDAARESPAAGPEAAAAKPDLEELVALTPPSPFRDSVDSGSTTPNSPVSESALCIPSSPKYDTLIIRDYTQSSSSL
Metabotropic glutamate receptor 1 (Homo sapiens), sequence (Q13255 19-1194 limits assumed): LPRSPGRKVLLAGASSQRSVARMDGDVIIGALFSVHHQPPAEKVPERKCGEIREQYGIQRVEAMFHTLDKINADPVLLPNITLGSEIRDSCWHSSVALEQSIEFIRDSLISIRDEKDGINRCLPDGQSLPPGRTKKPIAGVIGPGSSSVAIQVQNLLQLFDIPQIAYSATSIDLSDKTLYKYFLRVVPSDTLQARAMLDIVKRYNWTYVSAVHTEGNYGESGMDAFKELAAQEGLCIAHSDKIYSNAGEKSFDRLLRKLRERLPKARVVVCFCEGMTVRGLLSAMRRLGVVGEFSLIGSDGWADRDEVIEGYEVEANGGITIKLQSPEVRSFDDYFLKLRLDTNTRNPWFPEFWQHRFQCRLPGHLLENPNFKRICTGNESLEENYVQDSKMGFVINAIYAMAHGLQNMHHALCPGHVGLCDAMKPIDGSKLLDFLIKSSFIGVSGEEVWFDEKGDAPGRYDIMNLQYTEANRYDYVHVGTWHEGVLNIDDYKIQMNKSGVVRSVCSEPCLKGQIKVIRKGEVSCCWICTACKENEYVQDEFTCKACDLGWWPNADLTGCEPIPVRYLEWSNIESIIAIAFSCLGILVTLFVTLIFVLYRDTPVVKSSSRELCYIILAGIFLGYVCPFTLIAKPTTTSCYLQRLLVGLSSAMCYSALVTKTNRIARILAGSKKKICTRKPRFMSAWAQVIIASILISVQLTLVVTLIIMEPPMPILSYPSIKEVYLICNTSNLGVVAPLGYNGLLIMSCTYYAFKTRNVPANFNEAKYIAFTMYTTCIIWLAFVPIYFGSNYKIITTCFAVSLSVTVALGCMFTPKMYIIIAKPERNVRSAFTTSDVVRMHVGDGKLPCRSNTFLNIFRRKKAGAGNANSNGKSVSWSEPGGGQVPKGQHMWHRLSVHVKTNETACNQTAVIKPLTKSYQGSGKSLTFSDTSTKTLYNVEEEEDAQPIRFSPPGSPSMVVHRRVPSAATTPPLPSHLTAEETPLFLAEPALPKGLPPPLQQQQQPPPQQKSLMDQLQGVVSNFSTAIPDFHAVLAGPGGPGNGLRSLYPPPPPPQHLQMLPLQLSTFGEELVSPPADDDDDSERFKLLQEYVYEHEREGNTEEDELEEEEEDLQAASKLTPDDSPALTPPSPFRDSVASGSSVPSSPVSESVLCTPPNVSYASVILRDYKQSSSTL

Activity [1]: inactive | Activity [2]: Dose-dependent effect | Activity [3]: inactive | Kd [4]: 9 µM | Activity [5]: inactive | Kd [6]: 1500 nM | Activity [7]: Dose-dependent effect | Activity [8]: inactive | Activity [9]: Dose-dependent effect | Kd [10]: 23 nM | Activity [11]: inactive | Activity [12]: inactive | Activity [13]: inactive | Activity [14]: inactive | Activity [15]: inactive | Activity [16]: Dose-dependent effect | Kd [17]: 56 nM | Kd [18]: 17 nM | Kd [19]: 93 nM
Compound: CN1C[C@H](C(=O)N[C@@H](Cc2ccc([N+](=O)[O-])cc2)C(=O)N[C@@H](Cc2ccc(F)cc2)C(=O)N2CCCC(C(=O)NCCCCCC(=O)NCCCC[C@H](NC(=O)CCCC[C@H]3SC[C@H]4NC(=O)N[C@H]43)C(N)=O)C2)C=C2c3cccc4[nH]cc(c34)C[C@H]21 (some centres undefined)
